Laboratory results reported in ChEMBL document CHEMBL3044648, “Quantitative structure-activity relationships of monoterpenoid binding activities to the housefly GABA receptor” (2012).

Experiments:
[1] = biological target: T1, GABA receptor subunit (Musca domestica) (UniProt Q75NA5); experiment: Displacement of [3H]TBOB binding to GABA receptor in Musca domestica (house fly) heads homogenates assessed as [3H]TBOB binding at 500 uM incubated for 90 min by scintillation counting method
T1 sequence (whole entry): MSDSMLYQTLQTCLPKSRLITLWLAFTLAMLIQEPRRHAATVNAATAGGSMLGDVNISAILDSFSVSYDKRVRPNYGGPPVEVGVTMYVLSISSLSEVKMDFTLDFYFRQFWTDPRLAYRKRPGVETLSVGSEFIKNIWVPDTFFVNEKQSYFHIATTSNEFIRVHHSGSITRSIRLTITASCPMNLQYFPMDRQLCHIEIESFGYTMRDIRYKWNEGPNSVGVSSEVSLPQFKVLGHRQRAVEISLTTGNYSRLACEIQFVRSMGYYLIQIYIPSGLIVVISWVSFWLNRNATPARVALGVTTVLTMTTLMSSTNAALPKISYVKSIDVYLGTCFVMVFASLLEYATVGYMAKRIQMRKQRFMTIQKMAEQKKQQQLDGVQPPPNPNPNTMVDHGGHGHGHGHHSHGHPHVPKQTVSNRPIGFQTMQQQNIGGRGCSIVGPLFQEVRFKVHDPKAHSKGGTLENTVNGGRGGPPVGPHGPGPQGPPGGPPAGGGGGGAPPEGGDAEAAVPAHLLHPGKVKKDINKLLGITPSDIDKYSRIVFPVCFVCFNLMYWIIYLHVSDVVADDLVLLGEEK
Procedure, shortened: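 House fly head membranes (homogenized in 10 mM Tris-HCl pH 7.5 with 0.25 M sucrose, pelleted at 25,000xg, resuspended in 10 mM phosphate pH 7.5 with 300 mM NaCl); 20 µg protein incubated 90 min at 20 °C with 4 nM [³H]-TBOB and 500 µM monoterpenoid; GF/B filtration; nonspecific binding with 100 µM picrotoxin; specific binding as % of untreated; at least three repeats, mean ± SEM.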

Musca domestica = experiment: Toxicity to Musca domestica (house fly) applied to pronotum assessed as compound level per fly causing insect mortality measured after 24 hr; type: functional

Compound	Activity [1] [%]	LD50 (Musca domestica) [µg]
CC1=CC[C@@H](C(C)(C)O)CC1	95	
Cc1ccc(C(C)C)c(O)c1	180	
O=C(O)/C=C/c1ccccc1	101	
CC(C)[C@H]1CC[C@H](C)CC1=O (relative stereo)	86	
CC(C)C12CCC(C)(CC1)O2 [1,4-CINEOLE]	117	151.7
CC12CCC(CC1=O)C2(C)C (stereo not given) [CAMPHOR]	70	149.5
Cc1ccc(C(C)C)cc1O [CARVACROL]	156	60.1
CC(C)=CCC[C@@H](C)CC=O [CITRONELLAL]	92	46.8
CC(C)=CCCC(C)CC(=O)O (stereo not given) [CITRONELLIC ACID]	138	25.2
C=C(C)[C@H]1CC=C(C)CC1 [D-LIMONENE]	86	89.4
CC12CCC(CC1)C(C)(C)O2 [EUCALYPTOL]	122	63.2
C=CCc1ccc(O)c(OC)c1 [EUGENOL]	88	46.4
C=C(C)C1CCC2(C)OC2C1 (stereo not given) [LIMONENE OXIDE]	141	67.8
C=CC(C)(O)CCC=C(C)C (stereo not given) [LINALOOL]	124	72.3
CC1CCC(C(C)C)C(O)C1 (stereo not given) [MENTHOL]	80	128.9
COC(=O)c1ccccc1O [METHYL SALICYLATE]	103	41.2
Cc1ccc(C(C)C)cc1 [P-CYMENE]	90	94.7
CCC(=O)OCCc1ccccc1 [PHENETHYL PROPIONATE]	95	66.6
O=Cc1ccc2c(c1)OCO2 [PIPERONAL]	93	36.1
CC(C)=C1CC[C@@H](C)CC1=O [PULEGONE]	132	92.2
C=CCc1ccc2c(c1)OCO2 [SAFROLE]	43	18.3
COc1cc(C=O)ccc1O [VANILLIN]	82	>500
